From ChEMBL document CHEMBL4251563, “Design and synthesis of thienopyrimidine urea derivatives with potential cytotoxic and pro-apoptotic activity against breast cancer cell line MCF-7” (Eur J Med Chem, 2018)

Key:
MCF7 [1] = assay: Antiproliferative activity against human MCF7 cells after 48 hrs by sulforhodamine B assay; type: functional, cell-based; conditions: MCF7, 48 h
Summary of the method: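 MCF-7 cells seeded at 5×10^4–10^5 cells/well, allowed to attach 24 h, then exposed to 0, 5, 12.5, 25 and 50 µg/mL for 48 h. Compounds were dissolved in DMSO and diluted with saline; controls got vehicle only; four wells per concentration. Cells fixed with cold 50% TCA, stained with 0.4% SRB, dye solubilised in 10 mM tris pH 10.5, OD read at 564 nm. Survival fraction = OD treated/OD control; IC50 taken from the survival-versus-concentration plot.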

MCF7 [2] = assay: Potency index, ratio of doxorubicin IC50 to compound IC50 for antiproliferative activity against human MCF7 cells; type: functional
MCF7 [3] = assay: Cell cycle arrest in human MCF7 cells assessed as increase in accumulation at pre-G1 phase at 7.1 uM after 24 hrs by propidium iodide staining-based flow cytometry relative to control; type: functional
Summary of the method: (§1)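 MCF-7 cells treated 24 h with 7.10 µM. Cells washed with ice-cold PBS, fixed in ice-cold 70% ethanol, resuspended with 0.1 mg/mL RNase and stained with propidium iodide. DNA content read by FACSCalibur flow cytometry to give phase distribution (pre-G1/sub-G1, G1, S, G2/M).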

MCF7 [4] = assay: Cell cycle arrest in human MCF7 cells assessed as increase in accumulation at G2/M phase at 7.1 uM after 24 hrs by propidium iodide staining-based flow cytometry relative to control; type: functional; summary of the method: as §1
MCF7 [5] = assay: Cell cycle arrest in human MCF7 cells assessed as accumulation at G1 phase at 7.1 uM after 24 hrs by propidium iodide staining-based flow cytometry (reference value: 66.4%); type: functional; summary of the method: as §1
MCF7 [6] = assay: Cell cycle arrest in human MCF7 cells assessed as accumulation at G2/M phase at 7.1 uM after 24 hrs by propidium iodide staining-based flow cytometry (reference value: 7.2%); type: functional; summary of the method: as §1
MCF7 [7] = assay: Cell cycle arrest in human MCF7 cells assessed as accumulation at S phase at 7.1 uM after 24 hrs by propidium iodide staining-based flow cytometry (reference value: 25.2%); type: functional; summary of the method: as §1
MCF7 [8] = assay: Induction of apoptosis in human MCF7 cells assessed as necrotic cells at 7.1 uM after 24 hrs by Annexin V-FITC/propidium iodide staining based flow cytometry (reference value: 0.1%); type: functional
MCF7 [9] = assay: Induction of apoptosis in human MCF7 cells assessed as late apoptotic cells at 7.1 uM after 24 hrs by Annexin V-FITC/propidium iodide staining based flow cytometry (reference value: 0.3%); type: functional
MCF7 [10] = assay: Induction of apoptosis in human MCF7 cells assessed as early apoptotic cells at 7.1 uM after 24 hrs by Annexin V-FITC/propidium iodide staining based flow cytometry (reference value: 0.7%); type: functional
MCF7 [11] = assay: Induction of apoptosis in human MCF7 cells assessed as viable cells at 7.1 uM after 24 hrs by Annexin V-FITC/propidium iodide staining based flow cytometry (reference value: 99.9%); type: functional
MCF7 [12] = assay: Induction of apoptosis in human MCF7 cells assessed as early apoptotic cells at 7.1 uM after 24 hrs by Annexin V-FITC/propidium iodide staining based flow cytometry relative to control; type: functional
MCF7 [13] = assay: Induction of apoptosis in human MCF7 cells assessed as BAX expression levels at 7.1 uM after 24 hrs by SYBR Green dye-based RT-PCR analysis (reference value: 196 IU/ml); type: functional
MCF7 [14] = assay: Induction of apoptosis in human MCF7 cells assessed as Bcl2 expression levels at 7.1 uM after 24 hrs by SYBR Green dye-based RT-PCR analysis (reference value: 538306 IU/ml); type: functional
MCF7 [15] = assay: Induction of apoptosis in human MCF7 cells assessed as p53 expression levels at 7.1 uM after 24 hrs by SYBR Green dye-based RT-PCR analysis (reference value: 244 IU/ml); type: functional
MCF7 [16] = assay: Induction of apoptosis in human MCF7 cells assessed as active caspase3 expression levels at 7.1 uM after 24 hrs by SYBR Green dye-based RT-PCR analysis (reference value: 75 IU/ml); type: functional
DNA topoisomerase 2-beta = DNA topoisomerase 2-beta (Homo sapiens, UniProt Q02880); assay: Inhibition of human topoisomerase 2beta after 2 hrs at 37 degC by ELISA
Chain of DNA topoisomerase 2-beta (Q02880 whole entry): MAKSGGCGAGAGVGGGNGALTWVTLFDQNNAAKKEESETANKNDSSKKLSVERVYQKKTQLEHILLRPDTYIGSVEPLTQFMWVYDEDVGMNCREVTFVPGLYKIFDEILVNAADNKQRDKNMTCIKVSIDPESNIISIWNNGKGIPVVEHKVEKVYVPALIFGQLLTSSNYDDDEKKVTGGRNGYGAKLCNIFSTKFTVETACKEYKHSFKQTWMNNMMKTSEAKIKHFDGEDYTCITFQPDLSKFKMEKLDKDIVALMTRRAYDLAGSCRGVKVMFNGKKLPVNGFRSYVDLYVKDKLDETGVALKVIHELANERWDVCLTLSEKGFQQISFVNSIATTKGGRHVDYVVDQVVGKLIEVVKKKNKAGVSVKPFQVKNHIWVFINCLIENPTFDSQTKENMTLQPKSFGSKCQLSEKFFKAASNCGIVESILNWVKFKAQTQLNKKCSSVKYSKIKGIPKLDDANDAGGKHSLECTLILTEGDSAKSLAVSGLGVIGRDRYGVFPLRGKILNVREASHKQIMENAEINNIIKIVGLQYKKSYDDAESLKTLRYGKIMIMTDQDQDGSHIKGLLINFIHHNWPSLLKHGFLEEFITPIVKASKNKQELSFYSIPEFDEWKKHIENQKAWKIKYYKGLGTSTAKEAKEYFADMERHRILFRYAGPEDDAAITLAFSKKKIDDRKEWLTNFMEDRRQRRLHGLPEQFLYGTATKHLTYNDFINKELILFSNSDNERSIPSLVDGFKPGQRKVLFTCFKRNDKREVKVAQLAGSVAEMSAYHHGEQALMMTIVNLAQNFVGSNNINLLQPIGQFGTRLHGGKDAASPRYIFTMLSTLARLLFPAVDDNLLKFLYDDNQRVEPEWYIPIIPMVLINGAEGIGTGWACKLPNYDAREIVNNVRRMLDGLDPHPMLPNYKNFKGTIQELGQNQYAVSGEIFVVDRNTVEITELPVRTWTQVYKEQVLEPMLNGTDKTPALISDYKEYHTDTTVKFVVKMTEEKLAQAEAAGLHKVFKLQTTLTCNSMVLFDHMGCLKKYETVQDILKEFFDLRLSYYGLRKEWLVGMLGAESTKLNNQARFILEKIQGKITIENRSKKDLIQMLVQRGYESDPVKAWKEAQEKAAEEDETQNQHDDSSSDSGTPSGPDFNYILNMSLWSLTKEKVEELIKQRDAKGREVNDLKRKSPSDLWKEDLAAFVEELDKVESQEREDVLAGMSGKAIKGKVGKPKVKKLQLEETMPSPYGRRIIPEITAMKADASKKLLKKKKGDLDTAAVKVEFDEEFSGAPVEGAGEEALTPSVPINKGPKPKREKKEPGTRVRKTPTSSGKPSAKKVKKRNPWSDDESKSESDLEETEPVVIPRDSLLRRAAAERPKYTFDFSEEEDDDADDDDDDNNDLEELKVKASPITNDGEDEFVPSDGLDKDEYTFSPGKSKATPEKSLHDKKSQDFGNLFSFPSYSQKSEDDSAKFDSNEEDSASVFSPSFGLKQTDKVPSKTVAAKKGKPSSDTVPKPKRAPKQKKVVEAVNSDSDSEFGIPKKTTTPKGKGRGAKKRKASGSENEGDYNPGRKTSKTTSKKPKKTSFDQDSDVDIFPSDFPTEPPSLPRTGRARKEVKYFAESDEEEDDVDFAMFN
Summary of the method: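 Sandwich ELISA: standard or sample incubated 2 h at 37°C, then biotin-antibody 1 h at 37°C, then HRP-avidin 1 h at 37°C, then TMB 15–30 min at 37°C in the dark. OD read at 450 nm.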

[17] = molecular target: T1, Vascular endothelial growth factor receptor 2 (Homo sapiens, UniProt P35968); assay: Inhibition of human VEGFR2 after 2 hrs by ELISA
T1 sequence (P35968 whole entry): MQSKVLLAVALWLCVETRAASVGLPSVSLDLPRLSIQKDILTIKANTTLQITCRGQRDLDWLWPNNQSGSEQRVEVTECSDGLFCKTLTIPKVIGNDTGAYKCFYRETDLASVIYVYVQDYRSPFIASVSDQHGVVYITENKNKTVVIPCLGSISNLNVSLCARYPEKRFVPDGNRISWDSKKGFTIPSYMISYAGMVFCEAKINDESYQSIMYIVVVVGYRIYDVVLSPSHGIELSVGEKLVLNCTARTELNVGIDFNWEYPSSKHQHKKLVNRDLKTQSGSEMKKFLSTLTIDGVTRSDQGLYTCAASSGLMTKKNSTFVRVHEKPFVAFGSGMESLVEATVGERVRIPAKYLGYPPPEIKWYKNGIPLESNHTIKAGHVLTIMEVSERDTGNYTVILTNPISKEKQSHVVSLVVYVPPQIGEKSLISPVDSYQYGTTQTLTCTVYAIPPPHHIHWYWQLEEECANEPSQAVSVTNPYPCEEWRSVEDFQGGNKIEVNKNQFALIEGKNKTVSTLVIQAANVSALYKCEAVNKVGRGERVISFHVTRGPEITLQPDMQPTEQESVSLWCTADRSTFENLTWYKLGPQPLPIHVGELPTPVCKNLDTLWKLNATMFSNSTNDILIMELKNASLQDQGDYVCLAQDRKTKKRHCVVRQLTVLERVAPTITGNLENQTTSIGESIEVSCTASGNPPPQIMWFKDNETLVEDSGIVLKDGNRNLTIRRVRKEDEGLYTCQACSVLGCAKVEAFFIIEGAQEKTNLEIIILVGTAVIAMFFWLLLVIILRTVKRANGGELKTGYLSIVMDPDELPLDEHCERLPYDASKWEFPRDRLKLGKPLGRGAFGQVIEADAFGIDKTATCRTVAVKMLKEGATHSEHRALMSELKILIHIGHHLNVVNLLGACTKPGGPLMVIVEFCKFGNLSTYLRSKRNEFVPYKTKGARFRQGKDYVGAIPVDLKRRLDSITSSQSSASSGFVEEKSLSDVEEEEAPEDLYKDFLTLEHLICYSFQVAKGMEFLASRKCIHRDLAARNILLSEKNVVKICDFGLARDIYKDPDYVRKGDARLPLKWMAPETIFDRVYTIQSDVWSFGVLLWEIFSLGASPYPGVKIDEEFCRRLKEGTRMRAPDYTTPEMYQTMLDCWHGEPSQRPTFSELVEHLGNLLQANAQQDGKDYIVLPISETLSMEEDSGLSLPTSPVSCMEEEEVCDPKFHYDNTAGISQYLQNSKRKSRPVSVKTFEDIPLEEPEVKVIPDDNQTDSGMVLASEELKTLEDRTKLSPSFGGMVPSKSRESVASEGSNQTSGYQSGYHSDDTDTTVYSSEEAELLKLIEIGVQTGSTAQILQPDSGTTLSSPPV

[18] = molecular target: T1, Vascular endothelial growth factor receptor 2; assay: Potency index, ratio of sorafenib IC50 to compound IC50 for inhibition of human VEGFR2
MCF7 [19] = assay: Cell cycle arrest in human MCF7 cells assessed as accumulation at subG1 phase at 7.1 uM after 24 hrs by propidium iodide staining-based flow cytometry (reference value: 1.2%); type: functional; summary of the method: as §1

`O=C(Nc1ccc(Nc2ncnc3sc4c(c23)CCCC4)cc1)Nc1c(Cl)cccc1Cl` was tested, and the IC50 (MCF7 [1]) was 103 µM.
With `Brc1ccc(-c2cs/c(=N\c3ccc(Nc4ncnc5sc6c(c45)CCCC6)cc3)n2-c2ccccc2)cc1` the IC50 (MCF7 [1]) was 37.3 µM.
In the case of `COc1ccc(NC(=S)Nc2ccc(Nc3ncnc4sc5c(c34)CCCC5)cc2)cc1`, the IC50 (MCF7 [1]) is reported as 79.1 µM.
With `O=C(Nc1ccc(Nc2ncnc3sc4c(c23)CCCC4)cc1)Nc1cc(C(F)(F)F)ccc1F` the IC50 (MCF7 [1]) was 10.3 µM and the “Ratio IC50” value (MCF7 [2]) was 1.03 - 1.5.
With `O=C(NNc1ncnc2sc3c(c12)CCCC3)Nc1ccc(Cl)c(C(F)(F)F)c1` the IC50 (MCF7 [1]) was 53.4 µM.
Work on `O=C(NNc1ncnc2sc3c(c12)CCCC3)Nc1c(Cl)cccc1Cl` yielded an IC50 (MCF7 [1]) of 88.9 µM.
`Cc1cccc(Cl)c1NC(=O)Nc1ccc(Nc2ncnc3sc4c(c23)CCCC4)cc1` gave an IC50 (MCF7 [1]) of 53.9 µM.
`O=C(NNc1ncnc2sc3c(c12)CCCC3)Nc1cc(C(F)(F)F)ccc1F` showed an IC50 (MCF7 [1]) of 28.2 µM.
`Cc1ccc(NC(=S)Nc2ccc(Nc3ncnc4sc5c(c34)CCCC5)cc2)cc1` was tested, and the IC50 (MCF7 [1]) was 56.1 µM.
With `Cc1cccc(Cl)c1NC(=O)Nc1nnc2c3c4c(sc3ncn12)CCCC4` the IC50 (MCF7 [1]) was 29.1 µM.
In the case of `O=C(NNc1ncnc2sc3c(c12)CCCC3)Nc1cccc(C(F)(F)F)c1`, the IC50 (MCF7 [1]) is reported as 22.7 µM.
In the case of `S=C(Nc1ccc(Cl)cc1)Nc1ccc(Nc2ncnc3sc4c(c23)CCCC4)cc1`, the IC50 (MCF7 [1]) is reported as 51.5 µM.
In the case of `O=C(Nc1cc(C(F)(F)F)ccc1F)Nc1nnc2c3c4c(sc3ncn12)CCCC4`, the IC50 (MCF7 [1]) is reported as 71.9 µM.
For `O=C(Nc1ccc(Nc2ncnc3sc4c(c23)CCCC4)cc1)Nc1cccc(C(F)(F)F)c1`, the IC50 (MCF7 [1]) was 51.7 µM.
`Cc1cccc(NC(=S)Nc2ccc(Nc3ncnc4sc5c(c34)CCCC5)cc2)c1` gave an IC50 (MCF7 [1]) of 38.8 µM.
For `S=C(Nc1ccccc1)Nc1nnc2c3c4c(sc3ncn12)CCCC4`, the IC50 (MCF7 [1]) was 80.9 µM.
For `S=C(Nc1ccc(Br)cc1)Nc1ccc(Nc2ncnc3sc4c(c23)CCCC4)cc1`, the IC50 (MCF7 [1]) was 9.55 µM and the “Ratio IC50” value (MCF7 [2]) was 1.03 - 1.5.
For `O=C(Nc1ccc(Nc2ncnc3sc4c(c23)CCCC4)cc1)Nc1ccc(Cl)c(C(F)(F)F)c1`, the IC50 (MCF7 [1]) was 7.1 µM, the “Ratio IC50” value (MCF7 [2]) was 1.03 - 1.5 and the “fold change (FC)” value (MCF7 [3]) was 15.1. The “fold change (FC)” value (MCF7 [4]) was 2.2, the Activity (MCF7 [5]) was 36.3% and the Activity (MCF7 [6]) was 16.3%. For the same compound, the Activity (MCF7 [7]) was 29.2%, the Activity (MCF7 [8]) was 3% and the Activity (MCF7 [9]) was 7%. For the same compound, the Activity (MCF7 [10]) was 21%, the Activity (MCF7 [11]) was 69% and the “fold change (FC)” value (MCF7 [12]) was 30. It also gave an Activity (MCF7 [13]) of 389968 IU/ml, an Activity (MCF7 [14]) of 131 IU/ml and an Activity (MCF7 [15]) of 77214 IU/ml. It also gave an Activity (MCF7 [16]) of 64223 IU/ml, an IC50 (DNA topoisomerase 2-beta) of 9.29 µM and an IC50 [17] of 0.2 µM. The Ratio IC50 [18] was 2.1 and the Activity (MCF7 [19]) was 18.2%.
In the case of `COc1cccc2c1C(=O)c1c(O)c3c(c(O)c1C2=O)C[C@@](O)(C(=O)CO)C[C@@H]3O[C@H]1C[C@H](N)[C@H](O)[C@H](C)O1` [DOXORUBICIN], the IC50 (MCF7 [1]) is reported as 10.6 µM, the Activity (MCF7 [13]) is reported as 1824021 IU/ml and the Activity (MCF7 [14]) is reported as 8 IU/ml. The Activity (MCF7 [15]) was 1271.6 IU/ml, the Activity (MCF7 [16]) was 363940 IU/ml and the IC50 (DNA topoisomerase 2-beta) was 3.5 µM.
`Cc1cccc(Cl)c1NC(=O)NNc1ncnc2sc3c(c12)CCCC3` was tested, and the IC50 (MCF7 [1]) was 90.2 µM.
With `Cc1cccc(NC(=S)Nc2nnc3c4c5c(sc4ncn23)CCCC5)c1` the IC50 (MCF7 [1]) was 99.9 µM.
`Cc1cccc(Cl)c1NC(=S)Nc1ccc(Nc2ncnc3sc4c(c23)CCCC4)cc1` was tested, and the IC50 (MCF7 [1]) was 52.1 µM.
With `Cc1cccc(Cl)c1-n1c(-c2ccc(Br)cc2)co/c1=N\c1ccc(Nc2ncnc3sc4c(c23)CCCC4)cc1` the IC50 (MCF7 [1]) was 235 µM.
For `S=C(Nc1ccccc1)Nc1ccc(Nc2ncnc3sc4c(c23)CCCC4)cc1`, the IC50 (MCF7 [1]) was 48.2 µM.
For `O=C(Nc1cccc(C(F)(F)F)c1)Nc1nnc2c3c4c(sc3ncn12)CCCC4`, the IC50 (MCF7 [1]) was 68.5 µM.
